M4 ag – CHRM4 agonism in calcium assay | 360,000 tested, 0.14% active | activation, % at 3 µM | CHO-K1 hM4/Gqi5, Fluo-8 calcium fluorescence; vehicle 0%, full acetylcholine response 100%;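 active = activation above the run mean over all test wells plus 3 SD, cut at about 32% in these data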;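 note: peak over basal fluorescence ratio per well then scaled between controls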
M4 PAM – potentiates acetylcholine response at human M4 receptor. AID 624126. 360,000 tested, 0.4% active. CHO-K1 hM4/Gqi5, Fluo-8 calcium fluorescence, ACh EC20; 0% = ACh EC20, 100% = maximal ACh. activation, % at 3 µM;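 active = activation above its plate's cutoff, the mean activation of sample wells plus 3 SD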
M5 ag – agonists of human muscarinic M5 receptor (CHRM5) | P08912 | CHO-K1 hM5 cells, Fluo-8 calcium fluorescence; 0% DMSO wells, 100% maximal acetylcholine response | activation, % at 3 µM | 360,000 tested, 0.19% active | AID 624037;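 active = activation above the run's mean over test compounds plus 3 SD, cut at about 23% in these data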;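 note: signal is peak over basal fluorescence ratio across the kinetic read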
Target sequence (P08912 whole entry, looked up): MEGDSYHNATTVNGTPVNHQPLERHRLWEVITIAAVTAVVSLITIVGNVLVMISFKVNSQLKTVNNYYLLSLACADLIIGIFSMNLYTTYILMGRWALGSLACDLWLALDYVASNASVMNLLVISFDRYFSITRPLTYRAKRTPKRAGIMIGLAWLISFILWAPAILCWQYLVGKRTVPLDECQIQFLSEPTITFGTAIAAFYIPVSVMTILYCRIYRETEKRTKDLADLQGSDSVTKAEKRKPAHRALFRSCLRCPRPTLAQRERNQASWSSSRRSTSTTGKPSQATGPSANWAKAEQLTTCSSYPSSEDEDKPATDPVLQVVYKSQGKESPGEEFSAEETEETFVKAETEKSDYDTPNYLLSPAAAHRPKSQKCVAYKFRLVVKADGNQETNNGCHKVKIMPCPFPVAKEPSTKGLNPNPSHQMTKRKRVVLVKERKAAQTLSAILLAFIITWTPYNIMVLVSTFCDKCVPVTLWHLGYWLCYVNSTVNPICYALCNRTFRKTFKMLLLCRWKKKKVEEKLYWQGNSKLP
M5 PAM – potentiates acetylcholine response at human M5 receptor; P08912; CHO-K1 hM5, Fluo-8 calcium, ACh EC20 PAM; 0% = ACh EC20, 100% = ACh EC100; activation, % at 3 µM; 360,000 tested, 0.3% active; AID 624038;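 active = activation above the run cutoff, the mean activation of all test compounds plus 3 SD, cut at about 18% in these data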
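system = human M5 receptor in CHO-K1 cells | compound = one concentration, 3 µM final (nominal) | schedule = Post-acetylcholine fluorescence recording 140 s | signal = Fluo-8 calcium dye fluorescence, kinetic read | benchmarks = low control EC20 acetylcholine (0%), high control EC100 acetylcholine (100%) | repeats = singlicate, one well per test compound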
M5 antag – CHRM5 antagonism in calcium assay. P08912. CHO-hM5 cells, Fluo-8 calcium fluorescence, ACh EC80. inhibition, % at 3 µM. 360,000 tested, 0.59% active;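 active = inhibition above a per-plate cutoff, the mean of that plate's test compounds plus 3 SD, cut at about 27% in these data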
M4 antag – blocks acetylcholine activation of human M4 receptor. P08173. CHO-hM4 cells, ACh EC80, Fluo-8 calcium fluorescence. inhibition, % at 3 µM. 360,000 tested, 0.73% active. AID 624125;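 active = inhibition above its plate's cutoff, the mean inhibition of sample wells plus 3 SD, cut at about 27% in these data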
Large screens that a line does not name were inactive. Only some compounds are listed: those with a hit (about 1.8% of all), similar ones and a draw of the others.

CC(=O)C1=CCC(c2ccccc2)N(S(=O)(=O)c2ccc(Cl)cc2)C1 (configuration not stated)	none
Cc1ccccc1CN1CCC(CNC(=O)C2CCCN(c3ncnc4c3nc3n4CCCCC3)C2)CC1 (configuration not stated)	M4 antag 63
CCNC(=O)C1(C)CCCN(Cc2ccc(-n3ccnc3)cc2)C1 (configuration not stated)	none
CSc1ccc(CN2CCC2(C)C(=O)Nc2ccc3c(c2)OCO3)cc1 (configuration not stated)	none
COc1cc(CN2C(=O)C(C)ON=C2c2cccs2)cc(OC)c1 (configuration not stated)	none
O=C(O)C(c1ccccc1)N1C(=O)/C(=C\c2ccc(O)c(O)c2)SC1=S (configuration not stated)	M4 ag 35
COc1cc2c3c(c1)C(C)=CC(C)(C)N3C(=O)C2=O	M5 ag 35.9
CSc1ccc(OC2(C)CCN(Cc3ccc(OC(F)(F)F)cc3)C2)cc1 (configuration not stated)	none
COc1ccc(C(=O)C[C@@H]2OC[C@H](C(C)C)N2S(=O)(=O)c2ccc(C)cc2)cc1OC	none
CC(=O)C1=CCC(c2ccco2)N(S(=O)(=O)c2ccc(C)cc2)C1 (configuration not stated)	none
COCCNc1nc(Nc2ccc(C(=O)OC)cc2)c2sccc2n1	none
O=C(NNC(=S)NC(=O)C12CC3CC(CC(C3)C1)C2)c1ccncc1	M4 ag 75.7, M5 ag 28.1
Cc1cc(N2CCN(C(C(=O)NC3CCCC3)c3ccco3)CC2)c2ccccc2n1 (configuration not stated)	none
COc1ccc(/C=N/NC(=O)c2ccc3ccccc3c2)cc1OS(=O)(=O)c1ccc(NC(C)=O)cc1	M4 antag 27.9
COC(=O)[C@]12CCCCC=C1N(Cc1ccc3c(c1)OCO3)C(=O)[C@H](CC(=O)NCCCCc1ccccc1)C2	none
CCC1=NN(C(=O)c2ccc(Br)cc2)C(O)(c2ccc(C)cc2)C1 (configuration not stated)	M4 PAM 21.5
CCN(CC)C1=NC=CC(c2ccccc2)=CC1C (configuration not stated)	M4 antag 39
COc1ccc(CCN2C(=O)COc3ccccc3C2C(=O)NC(C)(C)C)cc1OC (configuration not stated)	none
Cc1cccc(OCc2nc(C#N)c(N3CC(C)CC(C)C3)o2)c1 (configuration not stated)	none
COc1ccc(C2=NOC(Cn3nc(C(=O)NCC4CC4)cc3-c3ccccc3)C2)cc1 (configuration not stated)	M4 antag 29
Cc1ccccc1CNC(=O)c1ccccc1NS(C)(=O)=O	M5 PAM 19.0
Cn1ccnc1SCC(=O)NC1CC1	M4 PAM 48.5
COc1ccc(C(=O)CC(C(=O)O)c2ccc3c(c2)OCO3)cc1OC (configuration not stated)	none
O=C1NC2(CCOc3ccccc32)C(=O)N1CC(=O)N(Cc1ccccc1)C1CCS(=O)(=O)C1 (configuration not stated)	M5 PAM 22
CN(C)NC(=S)NC1CCS(=O)(=O)C1 (configuration not stated)	M5 PAM 21.1
CCCOc1ccc(CSc2nc3ccccc3[nH]2)cc1	M5 antag 41.6
Cc1ccc(N(C(=O)CS(=O)CC(=O)Nc2ccc(F)cc2)C(C(=O)NC2CCCCC2)c2ccco2)cc1 (configuration not stated)	none
COc1cc2cc(C(c3nnnn3C3CCCCC3)N(C)C3CCCCC3)c(=O)[nH]c2cc1OC (configuration not stated)	M4 antag 30
CCCCn1c(-c2ccc([N+](=O)[O-])cc2)n[nH]c1=S	M5 antag 46.0, M4 antag 95.4
O=C(Nc1ccccc1F)c1csc([C@@H]2C[C@H](O)[C@@H](CO)O2)n1	none
COc1ccc(NS(=O)(=O)c2ccc(-c3coc(C)n3)cc2)cc1OC	M5 antag 50.8, M4 antag 46.9
COc1ccc2c(c1)CC(N1CCN(C)CC1)c1cc(OC)ccc1S2 (configuration not stated)	none
CSc1ccc(Cn2c(C)c(C(=O)NCc3ccco3)sc2=O)cc1	none
CC(=O)c1ccc(NC(=O)CN2CCN(CC(=O)Nc3ccc(C(C)=O)cc3)CC2)cc1	M5 PAM 27.4
CCCCc1c(-c2ccccc2OC)ncn1Cc1cccc(-c2ccccc2)c1	none
CC1CCCN(CCOc2ccc(Br)cc2)C1 (configuration not stated)	none
Cc1ccccc1C(=O)NN1C(=O)CSC1=S	none
